From ChEMBL document CHEMBL5329156, “Discovery and development of novel substituted monohydrazides as potent antifungal agents” (RSC Med Chem, 2023)
≈ marks a conversion by molar mass, not a printed value.

How the values were obtained:
Type in all cases: functional
Nakaseomyces glabratus [1] = experiment: Antifungal activity against Candida glabrata ATCC 2001 assessed as fungal growth inhibition by double dilution method
How it was run: (§1)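 Broth microdilution after CLSI M27-A3/M38-A2 with minor changes. Single colony grown overnight in YPD at 35 °C, 200 rpm. Compound final range 0.06-31.3 µg/mL; incubated 48 h at 35 °C.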

Aspergillus terreus = experiment: Antifungal activity against Aspergillus terreus ATCC MYA-3633 assessed as fungal growth inhibition by double dilution method
[Candida] auris [2] = Antifungal activity against Candida auris AR Bank # 0390 assessed as fungal growth inhibition by double dilution method; conditions: Candidozyma auris; how it was run: as §1
Pichia kudriavzevii = experiment: Antifungal activity against Pichia kudriavzevii ATCC 6258 assessed as fungal growth inhibition by double dilution method; how it was run: as §1
Candida albicans [3] = experiment: Antifungal activity against itraconazole/fluconazole susceptible Candida albicans ATCC MYA-2876 assessed as fungal growth inhibition by double dilution method
How it was run: (§2)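 Broth microdilution after CLSI M27-A3/M38-A2 with minor modifications. A single colony was grown overnight in YPD at 35 °C with shaking at 200 rpm. Cells were mixed 1:1 with compound (final 0.06-31.3 µg/mL, from DMSO stocks) and incubated 48 h at 35 °C.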

Aspergillus flavus = experiment: Antifungal activity against Aspergillus flavus ATCC MYA-3631 assessed as fungal growth inhibition by double dilution method
Candida albicans [4] = experiment: Antifungal activity against Candida albicans ATCC 10231 assessed as fungal growth inhibition by double dilution method; how it was run: as §1
Candida albicans [5] = experiment: Antifungal activity against itraconazole/fluconazole susceptible Candida albicans ATCC MYA-2310 assessed as fungal growth inhibition by double dilution method; how it was run: as §2
Nakaseomyces glabratus [6] = experiment: Antifungal activity against Candida glabrata ATCC 22019 assessed as fungal growth inhibition by double dilution method; how it was run: as §1
Cryptococcus neoformans = experiment: Antifungal activity against Cryptococcus neoformans ATCC MYA-895 assessed as fungal growth inhibition by double dilution method; how it was run: as §1
Candida albicans [7] = experiment: Antifungal activity against itraconazole/fluconazole resistant Candida albicans ATCC MYA-1237 assessed as fungal growth inhibition by double dilution method; how it was run: as §2
[Candida] auris [8] = Antifungal activity against Candida auris AR Bank # 0384 assessed as fungal growth inhibition by double dilution method; conditions: Candidozyma auris; how it was run: as §1
Candida albicans [9] = experiment: Antifungal activity against itraconazole/fluconazole resistant Candida albicans ATCC 90819 assessed as fungal growth inhibition by double dilution method; how it was run: as §2
Aspergillus fumigatus [10] = experiment: Antifungal activity against Aspergillus fumigatus NRRL 5109 assessed as fungal growth inhibition by double dilution method
Candida albicans [11] = experiment: Antifungal activity against Candida albicans ATCC 64124 assessed as fungal growth inhibition by double dilution method; how it was run: as §2
Aspergillus fumigatus [12] = experiment: Antifungal activity against Aspergillus fumigatus NRRL 163 assessed as fungal growth inhibition by double dilution method
Aspergillus fumigatus [13] = experiment: Antifungal activity against Aspergillus fumigatus NRRL 6113 assessed as fungal growth inhibition by double dilution method
Candida albicans [14] = experiment: Antifungal activity against itraconazole/fluconazole resistant Candida albicans ATCC MYA-1003 assessed as fungal growth inhibition by double dilution method; how it was run: as §2
Aspergillus nidulans = experiment: Antifungal activity against Aspergillus nidulans ATCC 38163 assessed as fungal growth inhibition by double dilution method

| SMILES | MIC (Nakaseomyces glabratus [1]) | MIC (Aspergillus terreus) | MIC ([Candida] auris [2]) | MIC (Pichia kudriavzevii) | MIC (Candida albicans [3]) | MIC (Aspergillus flavus) | MIC (Candida albicans [4]) | MIC (Candida albicans [5]) | MIC (Nakaseomyces glabratus [6]) | MIC (Cryptococcus neoformans) | MIC (Candida albicans [7]) | MIC ([Candida] auris [8]) | MIC (Candida albicans [9]) | MIC (Aspergillus fumigatus [10]) | MIC (Candida albicans [11]) | MIC (Aspergillus fumigatus [12]) | MIC (Aspergillus fumigatus [13]) | MIC (Candida albicans [14]) | MIC (Aspergillus nidulans) |
| --- | --- | --- | --- | --- | --- | --- | --- | --- | --- | --- | --- | --- | --- | --- | --- | --- | --- | --- | --- |
| COc1ccc(NNC(=O)c2ccc(F)cc2F)cc1 | 3.9 µg/mL (≈ 14 µM) | 31.3 µg/mL (≈ 112 µM) | 1.95 µg/mL (≈ 7.01 µM) | 0.98 µg/mL (≈ 3.52 µM) | 1.95 µg/mL (≈ 7.01 µM) | > 31.3 µg/mL | 0.98 µg/mL (≈ 3.52 µM) | 1.95 µg/mL (≈ 7.01 µM) | 7.8 µg/mL (≈ 28 µM) | 0.98 µg/mL (≈ 3.52 µM) | 1.95 µg/mL (≈ 7.01 µM) | 1.95 µg/mL (≈ 7.01 µM) | 1.95 µg/mL (≈ 7.01 µM) | > 31.3 µg/mL | 1.95 µg/mL (≈ 7.01 µM) | > 31.3 µg/mL | > 31.3 µg/mL | 1.95 µg/mL (≈ 7.01 µM) | 1.95 µg/mL (≈ 7.01 µM) |
| O=C(NNc1ccc(F)cc1)c1cccc(F)n1 | 15.6 µg/mL (≈ 62.6 µM) | 1.95 µg/mL (≈ 7.82 µM) | 0.98 µg/mL (≈ 3.93 µM) | 0.49 µg/mL (≈ 1.97 µM) | 1.95 µg/mL (≈ 7.82 µM) | 7.8 µg/mL (≈ 31.3 µM) | 0.24 µg/mL (≈ 0.963 µM) | 3.9 µg/mL (≈ 15.6 µM) | 3.9 µg/mL (≈ 15.6 µM) | 0.49 µg/mL (≈ 1.97 µM) | 1.95 µg/mL (≈ 7.82 µM) | 1.95 µg/mL (≈ 7.82 µM) | 1.95 µg/mL (≈ 7.82 µM) | 15.6 µg/mL (≈ 62.6 µM) | 0.98 µg/mL (≈ 3.93 µM) | 31.3 µg/mL (≈ 126 µM) | 15.6 µg/mL (≈ 62.6 µM) | 0.98 µg/mL (≈ 3.93 µM) | 0.98 µg/mL (≈ 3.93 µM) |
| COc1cccc(NNC(=O)c2ccc(Br)cn2)c1 | 3.9 µg/mL (≈ 12.1 µM) | 1.95 µg/mL (≈ 6.05 µM) | 1.95 µg/mL (≈ 6.05 µM) | 0.24 µg/mL (≈ 0.745 µM) | 0.98 µg/mL (≈ 3.04 µM) | > 31.3 µg/mL | 0.98 µg/mL (≈ 3.04 µM) | 3.9 µg/mL (≈ 12.1 µM) | 1.95 µg/mL (≈ 6.05 µM) | 0.49 µg/mL (≈ 1.52 µM) | 0.98 µg/mL (≈ 3.04 µM) | 0.98 µg/mL (≈ 3.04 µM) | 1.95 µg/mL (≈ 6.05 µM) | 15.6 µg/mL (≈ 48.4 µM) | 3.9 µg/mL (≈ 12.1 µM) | > 31.3 µg/mL | > 31.3 µg/mL | 3.9 µg/mL (≈ 12.1 µM) | 3.9 µg/mL (≈ 12.1 µM) |
| O=C(NNc1cccc(F)c1)c1ccc(F)cn1 | 31.3 µg/mL (≈ 126 µM) | 1.95 µg/mL (≈ 7.82 µM) | 1.95 µg/mL (≈ 7.82 µM) | 0.24 µg/mL (≈ 0.963 µM) | 3.9 µg/mL (≈ 15.6 µM) | 7.8 µg/mL (≈ 31.3 µM) | 0.49 µg/mL (≈ 1.97 µM) | 3.9 µg/mL (≈ 15.6 µM) | 1.95 µg/mL (≈ 7.82 µM) | ≤ 0.06 µg/mL | 3.9 µg/mL (≈ 15.6 µM) | 1.95 µg/mL (≈ 7.82 µM) | 3.9 µg/mL (≈ 15.6 µM) | > 31.3 µg/mL | 0.49 µg/mL (≈ 1.97 µM) | > 31.3 µg/mL | > 31.3 µg/mL | 1.95 µg/mL (≈ 7.82 µM) | 0.98 µg/mL (≈ 3.93 µM) |
| COc1cccc(NNC(=O)c2cccc(Br)n2)c1 | 7.8 µg/mL (≈ 24.2 µM) | 1.95 µg/mL (≈ 6.05 µM) | 1.95 µg/mL (≈ 6.05 µM) | 0.24 µg/mL (≈ 0.745 µM) | 0.49 µg/mL (≈ 1.52 µM) | > 31.3 µg/mL | 1.95 µg/mL (≈ 6.05 µM) | 7.8 µg/mL (≈ 24.2 µM) | 0.98 µg/mL (≈ 3.04 µM) | 0.98 µg/mL (≈ 3.04 µM) | 0.98 µg/mL (≈ 3.04 µM) | 0.98 µg/mL (≈ 3.04 µM) | 1.95 µg/mL (≈ 6.05 µM) | 31.3 µg/mL (≈ 97.2 µM) | 3.9 µg/mL (≈ 12.1 µM) | > 31.3 µg/mL | > 31.3 µg/mL | 3.9 µg/mL (≈ 12.1 µM) | 3.9 µg/mL (≈ 12.1 µM) |
| COc1ccc(NNC(=O)c2nc(F)ccc2F)cc1 | 7.8 µg/mL (≈ 27.9 µM) | 31.3 µg/mL (≈ 112 µM) | 0.98 µg/mL (≈ 3.51 µM) | 0.98 µg/mL (≈ 3.51 µM) | 1.95 µg/mL (≈ 6.98 µM) | > 31.3 µg/mL | 1.95 µg/mL (≈ 6.98 µM) | 1.95 µg/mL (≈ 6.98 µM) | 7.8 µg/mL (≈ 27.9 µM) | 0.98 µg/mL (≈ 3.51 µM) | 0.98 µg/mL (≈ 3.51 µM) | 3.9 µg/mL (≈ 14 µM) | 1.95 µg/mL (≈ 6.98 µM) | 15.6 µg/mL (≈ 55.9 µM) | 1.95 µg/mL (≈ 6.98 µM) | 31.3 µg/mL (≈ 112 µM) | 31.3 µg/mL (≈ 112 µM) | 0.98 µg/mL (≈ 3.51 µM) | 1.95 µg/mL (≈ 6.98 µM) |
| COc1cccc(NNC(=O)c2ccc(F)cn2)c1 | 15.6 µg/mL (≈ 59.7 µM) | 3.9 µg/mL (≈ 14.9 µM) | 0.98 µg/mL (≈ 3.75 µM) | 0.24 µg/mL (≈ 0.919 µM) | 0.49 µg/mL (≈ 1.88 µM) | > 31.3 µg/mL | 0.24 µg/mL (≈ 0.919 µM) | 1.95 µg/mL (≈ 7.46 µM) | 3.9 µg/mL (≈ 14.9 µM) | 0.24 µg/mL (≈ 0.919 µM) | 1.95 µg/mL (≈ 7.46 µM) | 1.95 µg/mL (≈ 7.46 µM) | 3.9 µg/mL (≈ 14.9 µM) | > 31.3 µg/mL | 0.98 µg/mL (≈ 3.75 µM) | > 31.3 µg/mL | > 31.3 µg/mL | 0.98 µg/mL (≈ 3.75 µM) | 1.95 µg/mL (≈ 7.46 µM) |
| O=C(NNc1cccc(F)c1)c1ccc(Br)cn1 | > 31.3 µg/mL | 0.98 µg/mL (≈ 3.16 µM) | 1.95 µg/mL (≈ 6.29 µM) | 0.24 µg/mL (≈ 0.774 µM) | 1.95 µg/mL (≈ 6.29 µM) | 15.6 µg/mL (≈ 50.3 µM) | 0.49 µg/mL (≈ 1.58 µM) | 3.9 µg/mL (≈ 12.6 µM) | 7.8 µg/mL (≈ 25.2 µM) | 0.06 µg/mL (≈ 0.193 µM) | 3.9 µg/mL (≈ 12.6 µM) | 1.95 µg/mL (≈ 6.29 µM) | 3.9 µg/mL (≈ 12.6 µM) | > 31.3 µg/mL | 0.49 µg/mL (≈ 1.58 µM) | > 31.3 µg/mL | > 31.3 µg/mL | 0.98 µg/mL (≈ 3.16 µM) | 1.95 µg/mL (≈ 6.29 µM) |
| O=C(NNc1ccc(F)cc1)c1nc(F)ccc1F | 15.6 µg/mL (≈ 58.4 µM) | 1.95 µg/mL (≈ 7.3 µM) | 0.98 µg/mL (≈ 3.67 µM) | 0.24 µg/mL (≈ 0.898 µM) | 0.98 µg/mL (≈ 3.67 µM) | 7.8 µg/mL (≈ 29.2 µM) | 0.24 µg/mL (≈ 0.898 µM) | 0.98 µg/mL (≈ 3.67 µM) | 7.8 µg/mL (≈ 29.2 µM) | 0.49 µg/mL (≈ 1.83 µM) | 0.98 µg/mL (≈ 3.67 µM) | 1.95 µg/mL (≈ 7.3 µM) | 0.98 µg/mL (≈ 3.67 µM) | 15.6 µg/mL (≈ 58.4 µM) | 0.98 µg/mL (≈ 3.67 µM) | 31.3 µg/mL (≈ 117 µM) | > 31.3 µg/mL | 0.49 µg/mL (≈ 1.83 µM) | 0.49 µg/mL (≈ 1.83 µM) |
